Published values from different studies.
Each line is one published result; the experiments were not run side by side.
Read-out: cell growth or viability

| SMILES | cell line | technique | concentration | time | quantity | value |
| --- | --- | --- | --- | --- | --- | --- |
| Cc1nc(Nc2ncc(C(=O)Nc3c(C)cccc3Cl)s2)cc(N2CC[C@H](O)C2)n1 | Ramos | ATP luminescence | 10 µM | 72 h | inhibition | 15% |
| O=C(Nc1ccc(Cl)cc1)Nc1ccc(-c2cn(Cc3cccc(Cl)c3)nn2)cc1 | Huh-7 | CCK-8 | 50 µM | 48 h | viability | 86.7% |
| O=C(Nc1ccc(-c2ccccc2)cc1)c1cnn(-c2ccc([N+](=O)[O-])cc2)c1C(F)(F)F | LX-2 | MTS | 50 µM | 72 h | inhibition | 12.4% |
| O=[N+]([O-])c1cc(Br)c(O)c(C=NNc2ccc(Cl)cc2)c1 | HEK-293T | MTT | – | 24 h | IC50 | 17.2 µM |
| COc1ccc(NC(=O)Nc2cccc(-c3cn(Cc4ccccc4C)nn3)c2)cc1 | Huh-7 | CCK-8 | 50 µM | 72 h | viability | 10.5% |
| O=C(Nc1ccc(Cl)cc1)Nc1ccc(-c2cn(Cc3ccc(Cl)cc3)nn2)cc1 | Huh-7 | CCK-8 | 50 µM | 72 h | viability | 72.8% |
| COc1ccc(NC(=O)NCc2cn(Cc3ccccc3C)nn2)cc1 | Huh-7 | CCK-8 | 50 µM | 48 h | viability | 84.2% |
| CC(C)C[C@H](NC(=O)[C@H](Cc1ccccc1)NC(=O)c1cnccn1)B(O)O | HepG2 | ATP luminescence | – | 48 h | EC50 | 7 pM |
| O=C(Nc1ccc(Cl)cc1)Nc1cccc(-c2cn(Cc3cccc(Br)c3)nn2)c1 | Huh-7 | CCK-8 | 50 µM | 72 h | viability | 14.5% |
| COc1cc(NC(=O)c2cnn(-c3ccc([N+](=O)[O-])cc3)c2C(F)(F)F)cc(OC)c1 | LX-2 | MTS | 50 µM | 72 h | inhibition | 14.1% |
| COc1ccc(NC(=O)Nc2ccc(-c3cn(Cc4ccc(C)cc4)nn3)cc2)cc1 | Huh-7 | CCK-8 | 50 µM | 72 h | viability | 64.7% |
| O=C(Nc1ccc(-c2cn(Cc3ccc(Br)cc3)nn2)cc1)Nc1ccccc1Br | Huh-7 | CCK-8 | 50 µM | 48 h | viability | 70.8% |
